Bioassay records: PubChem, several laboratories
Exocytosis inh: blocks lytic granule exocytosis; TALL-104 LAMP-1 surface exposure, flow cytometry; cells stimulated with thapsigargin and PMA; inhibition, % at 10 µM; 0.66% of 360,000 active;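 active = inhibition above about 55%, limit read from the data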
UPR XBP1 act: adaptive UPR (XBP1) activation; activation, % at 20 µM; CHO-XBP1 luciferase reporter, IRE1-XBP1 UPR activation, luminescence; percent of tunicamycin response, DMSO as zero; AID 463104; 0.33% of 330,000 active;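 active = versus positive control, 20 µM dose yields 30% or more activation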;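 note: 100% = tunicamycin at 10 µg/mL and 0% = DMSO only wells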
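Signal: luciferase luminescence; Assay system: CHO-XBP1 luciferase reporter cells; Amount: one thousand reporter cells per well; Dosing: 20 µM single concentration, DMSO 1%; Benchmarks: high control tunicamycin 10 µg/mL final, low control DMSO vehicle only; Schedule: 6 h compound exposure at 37 °C, 5% CO2; Evaluation: percent activation relative to tunicamycin reference.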
Mdm2-MdmX inh: disrupts the human Mdm2-MdmX interaction; inhibition, % at 8 µM; O15151+Q00987; 3% of 330,000 active; AID 485346; SaOS-2 split-luciferase Mdm2/MdmX complementation, luminescence;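 active = inhibition of at least 50% at 8 µM in the primary screen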
Target sequence (O15151 whole entry, looked up): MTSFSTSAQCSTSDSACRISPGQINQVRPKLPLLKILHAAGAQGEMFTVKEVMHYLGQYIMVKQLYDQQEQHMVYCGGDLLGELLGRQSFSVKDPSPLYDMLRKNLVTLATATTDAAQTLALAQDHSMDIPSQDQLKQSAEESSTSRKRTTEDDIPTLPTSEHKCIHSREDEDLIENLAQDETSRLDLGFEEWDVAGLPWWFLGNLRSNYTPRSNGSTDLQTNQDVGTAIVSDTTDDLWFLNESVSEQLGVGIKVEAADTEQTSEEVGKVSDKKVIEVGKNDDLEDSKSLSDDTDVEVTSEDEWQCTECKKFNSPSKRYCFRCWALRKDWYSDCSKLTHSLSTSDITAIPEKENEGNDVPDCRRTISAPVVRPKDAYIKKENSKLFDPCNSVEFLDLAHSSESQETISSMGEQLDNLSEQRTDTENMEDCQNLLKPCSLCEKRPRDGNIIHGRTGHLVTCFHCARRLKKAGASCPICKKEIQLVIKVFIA
Target sequence (Q00987 whole entry, looked up): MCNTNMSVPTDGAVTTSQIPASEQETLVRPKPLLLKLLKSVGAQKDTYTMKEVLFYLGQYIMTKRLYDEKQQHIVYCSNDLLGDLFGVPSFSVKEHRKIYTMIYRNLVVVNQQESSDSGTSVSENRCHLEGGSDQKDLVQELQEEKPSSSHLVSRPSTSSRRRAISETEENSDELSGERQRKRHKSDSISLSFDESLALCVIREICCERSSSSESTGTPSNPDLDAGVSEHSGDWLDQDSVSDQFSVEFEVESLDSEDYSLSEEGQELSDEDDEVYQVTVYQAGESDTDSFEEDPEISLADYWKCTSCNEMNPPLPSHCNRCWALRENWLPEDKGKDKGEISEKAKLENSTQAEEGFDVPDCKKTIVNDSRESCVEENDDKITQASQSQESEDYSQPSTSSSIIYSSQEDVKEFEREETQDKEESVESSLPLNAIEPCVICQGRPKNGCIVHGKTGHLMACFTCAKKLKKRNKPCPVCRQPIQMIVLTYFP
ABHD5-PLIN5 inh: inhibitors of human ABHD5-perilipin-5 interaction. 0.78% of 360,000 active. Split G. princeps luciferase complementation, luminescence, 4 h. inhibition, % at 4 µM;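 active = inhibition above the mean inhibition across every tested compound plus 3 SD, cut at about 22% in these data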;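 note: 0% = DMSO only wells and the 100% control is not disclosed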
CHOP UPR activ: activators of apoptotic arm of unfolded protein response (CHOP); 0.34% of 330,000 active; CHO-CHOP luciferase reporter, UPR activation, luminescence; percent of tunicamycin response over DMSO baseline; activation, % at 10 µM; AID 449763;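 active = at 10 µM dose, activation of 40% or more, normalized to positive control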;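 note: 100% = tunicamycin at 10 µg/mL and 0% = DMSO alone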
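System: CHO-CHOP luciferase reporter cell line | Buffer or medium: F12 medium containing 10% fetal bovine serum | Doses: One dose, 10 µM in 0.5% DMSO | Times: 6 h compound exposure at 37 °C after overnight seeding | Signal: Luciferase luminescence | Read-out: % activation vs tunicamycin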
Mdm2-MdmX conf: confirmation of human Mdm2/MdmX interaction inhibitors | Mdm2-MdmX binding, luminescent assay | AID 489028 | inhibition, % at 8 µM | 55% of 10,000 active | shares compounds with Mdm2-MdmX inh; in the data active = inhibition above about 40%
FLuc counter: counter-screen for Mdm2/MdmX inhibitors: full-length luciferase. 77% of 6,200 active. inhibition, % at 8 µM. shares compounds with Mdm2-MdmX inh. SaOS-2 full-length luciferase counterscreen, luminescence;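 active = mean inhibition at 8 µM reaching about 37%, which flags the compound as non-specific, limit read from the data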;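 note: p53-null SaOS-2 cells with luciferase driven by a doxycycline-inducible promoter; compound on cells about two nights before reading with doxycycline added after day one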
ABHD5-PLIN5 conf: confirmation of human ABHD5-PLIN5 interaction inhibitors. shares compounds with ABHD5-PLIN5 inh. biochemical ABHD5-PLIN5 interaction, luminescence. inhibition, % at 4 µM. 67% of 2,200 active. AID 651612; in the data active = inhibition above about 23%;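 note: 0% = DMSO vehicle wells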
HNF4 split-luc: counter-screen for ABHD5-PLIN5 inhibitors: HNF4 split-luciferase; shares compounds with ABHD5-PLIN5 inh; HNF4 dimerization, luminescence, biochemical; inhibition, % at 4 µM; 77% of 2,200 active; AID 651674;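 active = mean inhibition across replicate wells exceeding the computed hit threshold, cut at about 13% in these data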;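 note: light from luciferase halves that rejoin when HNF4 fusion proteins dimerize; 0% = DMSO only wells and the 100% control is not given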
Granule exo CP1: lytic granule exocytosis inhibition. inhibition, % at 10 µM. 11% of 1,500 active. TALL-104 cells, LAMP-1 externalization, flow cytometry; stimulated with PMA plus thapsigargin. shares compounds with Exocytosis inh; in the data active = inhibition above about 60%;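 note: 0% = stimulated vehicle wells and 100% = unstimulated wells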
* hit, by the source's call; . = no result given. Shown are actives, neighbours in structure and some others; about 4% of the full set was active somewhere.

SMILES	Exocytosis inh	UPR XBP1 act	Mdm2-MdmX inh	ABHD5-PLIN5 inh	CHOP UPR activ	Mdm2-MdmX conf	FLuc counter	Granule exo CP1	others
Cc1cccc(OCCOC(=O)c2c(-c3ccccc3)noc2C)c1	75*	-6	55*	-3	0	38	.	-9
Cc1ccc(SCc2nc(-c3ccccn3)no2)cc1	2	0	-45	5	3	.	.	.
COc1cc(OC)cc(C(=O)NNC(=O)c2cc(=O)[nH]c3ccccc23)c1	-1	2	-7	-5	3	.	.	.
CN1CCN(c2ccc(NC(=O)c3ccc(-c4ccc(Cl)cc4)o3)cc2)CC1	73*	3	100*	13	3	48*	77*	91*
CCCc1nc(SCC(=O)N2CCCc3ccccc32)c2c(=O)n(C)c(=O)n(C)c2n1	-10	-2	43	-1	5	.	.	.
CCCN1CCN(CCCNC(=O)c2cc3c(s2)-c2c(C)cccc2OC3)CC1	65*	0	62*	9	2	25	.	-1
Cc1ccc(C)c(CN2CCC(CNC(=O)Nc3ccc(F)c(Cl)c3)CC2)c1	58*	1	69*	1	0	33	56*	0
CCN1CCN(c2ccc(NC(=O)CCc3c(C)nc4c(-c5ccccc5)c(C)nn4c3C)cc2)CC1	56*	0	89*	4	3	44*	66*	28
Cc1ccc(S(=O)(=O)n2ccc3c(OCCOCCNCc4ccc(F)cc4)cccc32)cc1	75*	-3	54*	3	7	23	.	69*
O=[N+]([O-])c1ccc2nc(-c3cccnc3)[nH]c2c1	-2	3	-25	-12	5	.	.	.
Cc1ccc(NC(=O)c2cc([N+](=O)[O-])ccc2N2CCOCC2)cc1S(=O)(=O)N1CCOCC1	-2	-6	19	-5	1	.	.	.
CN1CCN(Cc2nc3ccccc3c(=O)n2Cc2nc(-c3ccc([N+](=O)[O-])cc3)cs2)CC1	75*	9	95*	6	3	31	.	97*
Cc1cc(C)nc(NC(=NCCc2c[nH]c3ccccc23)NC(=O)C(C)(C)C)n1	83*	-1	52*	4	2	17	.	-3
CCCCN1C(=O)C(=O)N(CC(=O)N2CCc3ccccc32)C1=O	12	-1	-25	0	0	.	.	.
COCc1cc(=O)[nH]c(/N=C(\N)Nc2cccc(C)c2)n1	1	-1	31	-4	-3	.	.	.
Cc1c(CN2CCC(CO)(CCOc3ccccc3)CC2)[nH]c2c(Cl)cccc12	92*	22	87*	20	2	54*	64*	13
CCOC(=O)c1c(NC(C)=O)sc2c(OCC(O)CN(CC)CC)c(Br)ccc12 (configuration not stated)	68*	0	85*	8	-1	28	.	71*
COc1ccc(NC(=O)Cn2nnc(C(=O)NCc3cccs3)c2N)cc1OC	-3	-3	19	1	0	.	.	.
Cc1ccc2sc(N(CCCN(C)C)C(=O)c3ccc(S(=O)(=O)N(C)Cc4ccccc4)cc3)nc2c1C	66*	30	100*	18	5	49*	46*	58
O=C(NCc1ccco1)Nc1ccc(Br)cc1	2	1	-6	14	3	.	.	.
